One block for each compound: values may come before it.
Legend:
[1] = biological target: Tyrosine-protein kinase Fyn (Homo sapiens) (UniProt P06241); assay: Inhibition of human recombinant FYN at 500 nM related to control ULK1
[2] = biological target: Insulin-like growth factor 1 receptor (Homo sapiens) (UniProt P08069); assay: Inhibition of human recombinant IGF1R at 500 nM in presence of ATP by radiometric assay relative to control
[3] = biological target: Non-receptor tyrosine-protein kinase TYK2 (Homo sapiens) (UniProt P29597); assay: Inhibition of human recombinant TYK2 at 500 nM related to control ULK1
[4] = biological target: Serine/threonine-protein kinase PLK2 (Homo sapiens) (UniProt Q9NYY3); assay: Inhibition of human recombinant PLK2 at 500 nM related to control ULK1
[5] = biological target: Tyrosine-protein kinase JAK2 (Homo sapiens) (UniProt O60674); assay: Inhibition of human recombinant JAK2 at 500 nM related to control ULK1
[6] = biological target: T1, Interleukin-1 receptor-associated kinase 4 (Homo sapiens) (UniProt Q9NWZ3); assay: Inhibition of human recombinant IRAK4 at 500 nM in presence of ATP by radiometric assay relative to control
T1 sequence (whole entry): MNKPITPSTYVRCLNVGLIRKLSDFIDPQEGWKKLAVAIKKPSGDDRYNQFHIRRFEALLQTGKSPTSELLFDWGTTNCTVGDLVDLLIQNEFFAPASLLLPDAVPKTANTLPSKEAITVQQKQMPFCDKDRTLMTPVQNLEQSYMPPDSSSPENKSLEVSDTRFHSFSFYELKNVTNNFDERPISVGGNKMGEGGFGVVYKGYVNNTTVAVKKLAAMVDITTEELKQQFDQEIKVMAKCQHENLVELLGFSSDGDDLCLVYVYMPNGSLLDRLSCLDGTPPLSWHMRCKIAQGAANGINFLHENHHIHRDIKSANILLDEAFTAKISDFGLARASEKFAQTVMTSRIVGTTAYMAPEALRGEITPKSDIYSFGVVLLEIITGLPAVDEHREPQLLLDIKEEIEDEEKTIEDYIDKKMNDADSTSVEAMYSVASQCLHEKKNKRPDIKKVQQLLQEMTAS

[7] = biological target: Serine/threonine-protein kinase pim-3 (Homo sapiens) (UniProt Q86V86); assay: Inhibition of human recombinant PIM3 at 500 nM in presence of ATP by radiometric assay relative to control
[8] = biological target: Insulin-like growth factor 1 receptor (Homo sapiens) (UniProt P08069); assay: Inhibition of human recombinant IGF1R at 500 nM related to control ULK1
[9] = biological target: High affinity nerve growth factor receptor (Homo sapiens) (UniProt P04629); assay: Inhibition of human recombinant TRKA at 500 nM related to control ULK1
[10] = biological target: T2, Testis-specific serine/threonine-protein kinase 2 (Homo sapiens) (UniProt Q96PF2); assay: Inhibition of human recombinant TSSK2 at 500 nM related to control ULK1
T2 sequence (whole entry): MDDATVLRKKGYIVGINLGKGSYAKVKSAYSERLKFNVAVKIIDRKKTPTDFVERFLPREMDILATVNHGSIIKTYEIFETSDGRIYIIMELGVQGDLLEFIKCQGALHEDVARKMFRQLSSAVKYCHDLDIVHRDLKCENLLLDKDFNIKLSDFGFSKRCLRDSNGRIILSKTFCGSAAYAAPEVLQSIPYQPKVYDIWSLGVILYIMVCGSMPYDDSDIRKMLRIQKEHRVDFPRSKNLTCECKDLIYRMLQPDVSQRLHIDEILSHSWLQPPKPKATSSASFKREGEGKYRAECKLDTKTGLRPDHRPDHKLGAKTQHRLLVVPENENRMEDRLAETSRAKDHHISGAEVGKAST

[11] = biological target: Casein kinase I isoform gamma-3 (Homo sapiens) (UniProt Q9Y6M4); assay: Inhibition of human recombinant CK1g3 at 15 nM related to control ULK1
[12] = biological target: Dual specificity mitogen-activated protein kinase kinase 2 (Homo sapiens) (UniProt P36507); assay: Inhibition of human recombinant MAP2K2 at 15 nM related to control ULK1
[13] = biological target: T3, Testis-specific serine/threonine-protein kinase 4 (Homo sapiens) (UniProt Q6SA08); assay: Inhibition of human recombinant TSSK4 at 15 nM in presence of ATP by radiometric assay relative to control
T3 sequence (whole entry): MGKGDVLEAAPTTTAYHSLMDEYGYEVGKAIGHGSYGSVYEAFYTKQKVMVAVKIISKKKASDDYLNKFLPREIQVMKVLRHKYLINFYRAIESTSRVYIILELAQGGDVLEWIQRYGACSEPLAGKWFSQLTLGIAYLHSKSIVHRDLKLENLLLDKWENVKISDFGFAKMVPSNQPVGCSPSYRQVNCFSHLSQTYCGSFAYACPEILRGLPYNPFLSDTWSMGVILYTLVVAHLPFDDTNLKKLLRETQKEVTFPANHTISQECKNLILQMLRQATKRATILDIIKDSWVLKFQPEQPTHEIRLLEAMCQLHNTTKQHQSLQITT

[14] = biological target: Mitogen-activated protein kinase 11 (Homo sapiens) (UniProt Q15759); assay: Inhibition of human recombinant p38beta at 15 nM in presence of ATP by radiometric assay relative to control
[15] = biological target: Cyclin-dependent kinase-like 3 (Homo sapiens) (UniProt Q8IVW4); assay: Inhibition of human recombinant CDKL3 at 40 nM in presence of ATP by radiometric assay relative to control
[16] = biological target: RAC-alpha serine/threonine-protein kinase (Homo sapiens) (UniProt P31749); assay: Inhibition of human recombinant AKT1 at 40 nM related to control ULK1
Procedure, shortened: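 Radiometric activity assays in a panel of 327 human recombinant kinases, each run in duplicate at one inhibitor concentration. Activity remaining is expressed as percent of vehicle control, and percent inhibition is calculated as 100% minus percent activity remaining.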

Sequence of Insulin-like growth factor 1 receptor (Homo sapiens) (P08069 31-736 limits assumed): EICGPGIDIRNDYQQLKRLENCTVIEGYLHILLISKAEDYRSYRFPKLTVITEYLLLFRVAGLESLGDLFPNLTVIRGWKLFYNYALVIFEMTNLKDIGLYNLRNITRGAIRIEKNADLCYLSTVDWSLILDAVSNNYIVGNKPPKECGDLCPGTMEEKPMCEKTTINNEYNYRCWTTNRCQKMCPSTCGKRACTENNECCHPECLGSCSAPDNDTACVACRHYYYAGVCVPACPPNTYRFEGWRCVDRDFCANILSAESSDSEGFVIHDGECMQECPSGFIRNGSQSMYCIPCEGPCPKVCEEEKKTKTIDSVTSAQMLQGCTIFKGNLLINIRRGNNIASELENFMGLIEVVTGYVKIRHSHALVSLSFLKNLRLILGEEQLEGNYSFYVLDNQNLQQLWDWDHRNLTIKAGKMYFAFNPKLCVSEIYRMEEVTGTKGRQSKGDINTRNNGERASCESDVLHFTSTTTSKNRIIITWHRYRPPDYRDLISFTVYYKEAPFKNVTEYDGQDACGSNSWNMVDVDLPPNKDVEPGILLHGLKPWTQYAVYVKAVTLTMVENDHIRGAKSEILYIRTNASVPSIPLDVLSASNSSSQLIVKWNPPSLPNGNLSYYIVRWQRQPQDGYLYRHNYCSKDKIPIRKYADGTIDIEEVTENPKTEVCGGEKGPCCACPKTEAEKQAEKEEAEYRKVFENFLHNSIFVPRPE
Sequence of Insulin-like growth factor 1 receptor (Homo sapiens) (P08069 741-1367 limits assumed): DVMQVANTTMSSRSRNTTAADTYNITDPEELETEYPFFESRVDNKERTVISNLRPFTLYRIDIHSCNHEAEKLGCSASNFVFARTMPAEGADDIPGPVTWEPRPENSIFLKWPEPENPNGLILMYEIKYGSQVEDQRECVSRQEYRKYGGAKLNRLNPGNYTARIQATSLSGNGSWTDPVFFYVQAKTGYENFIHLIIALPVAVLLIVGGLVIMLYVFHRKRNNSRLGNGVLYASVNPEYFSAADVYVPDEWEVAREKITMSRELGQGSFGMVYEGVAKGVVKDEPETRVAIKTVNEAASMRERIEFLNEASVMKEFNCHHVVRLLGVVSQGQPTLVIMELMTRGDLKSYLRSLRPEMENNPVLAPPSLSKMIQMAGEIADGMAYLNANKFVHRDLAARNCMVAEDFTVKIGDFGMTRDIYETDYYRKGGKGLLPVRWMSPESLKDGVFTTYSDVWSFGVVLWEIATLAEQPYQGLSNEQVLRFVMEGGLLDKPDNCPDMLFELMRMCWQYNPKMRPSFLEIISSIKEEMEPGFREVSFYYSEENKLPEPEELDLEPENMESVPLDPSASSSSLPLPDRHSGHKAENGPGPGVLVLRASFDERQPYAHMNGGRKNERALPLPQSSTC
Sequence of Dual specificity mitogen-activated protein kinase kinase 2 (Homo sapiens) (P36507 whole entry): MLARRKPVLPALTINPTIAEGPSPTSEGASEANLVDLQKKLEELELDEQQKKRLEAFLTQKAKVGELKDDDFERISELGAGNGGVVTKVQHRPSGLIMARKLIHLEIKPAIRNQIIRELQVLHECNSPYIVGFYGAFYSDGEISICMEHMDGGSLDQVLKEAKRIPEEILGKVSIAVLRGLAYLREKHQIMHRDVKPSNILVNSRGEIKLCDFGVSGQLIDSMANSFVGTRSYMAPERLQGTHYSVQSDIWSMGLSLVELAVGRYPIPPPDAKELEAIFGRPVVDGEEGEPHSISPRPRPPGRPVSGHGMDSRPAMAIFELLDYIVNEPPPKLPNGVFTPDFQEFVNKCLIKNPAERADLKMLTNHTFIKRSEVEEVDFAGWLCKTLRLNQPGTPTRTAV
Sequence of Serine/threonine-protein kinase PLK2 (Homo sapiens) (Q9NYY3 whole entry, looked up): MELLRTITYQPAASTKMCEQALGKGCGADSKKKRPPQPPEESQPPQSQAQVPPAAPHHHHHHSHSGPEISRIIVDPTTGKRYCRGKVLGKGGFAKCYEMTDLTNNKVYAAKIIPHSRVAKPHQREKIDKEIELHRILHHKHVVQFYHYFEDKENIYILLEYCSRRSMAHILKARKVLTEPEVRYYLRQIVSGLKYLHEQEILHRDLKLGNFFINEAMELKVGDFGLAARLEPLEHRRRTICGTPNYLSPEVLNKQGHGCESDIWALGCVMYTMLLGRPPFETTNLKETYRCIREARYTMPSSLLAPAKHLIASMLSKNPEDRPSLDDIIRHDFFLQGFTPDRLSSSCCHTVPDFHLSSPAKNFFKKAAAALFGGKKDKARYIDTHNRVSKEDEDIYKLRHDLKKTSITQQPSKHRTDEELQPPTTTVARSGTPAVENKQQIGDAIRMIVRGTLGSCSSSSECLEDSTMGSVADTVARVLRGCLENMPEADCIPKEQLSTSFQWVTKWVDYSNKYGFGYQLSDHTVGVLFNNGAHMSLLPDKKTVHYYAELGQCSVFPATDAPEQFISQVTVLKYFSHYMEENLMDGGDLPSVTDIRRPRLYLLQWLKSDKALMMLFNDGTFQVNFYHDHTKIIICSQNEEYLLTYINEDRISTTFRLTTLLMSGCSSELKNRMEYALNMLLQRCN
Sequence of Casein kinase I isoform gamma-3 (Homo sapiens) (Q9Y6M4 whole entry, looked up, canonical isoform): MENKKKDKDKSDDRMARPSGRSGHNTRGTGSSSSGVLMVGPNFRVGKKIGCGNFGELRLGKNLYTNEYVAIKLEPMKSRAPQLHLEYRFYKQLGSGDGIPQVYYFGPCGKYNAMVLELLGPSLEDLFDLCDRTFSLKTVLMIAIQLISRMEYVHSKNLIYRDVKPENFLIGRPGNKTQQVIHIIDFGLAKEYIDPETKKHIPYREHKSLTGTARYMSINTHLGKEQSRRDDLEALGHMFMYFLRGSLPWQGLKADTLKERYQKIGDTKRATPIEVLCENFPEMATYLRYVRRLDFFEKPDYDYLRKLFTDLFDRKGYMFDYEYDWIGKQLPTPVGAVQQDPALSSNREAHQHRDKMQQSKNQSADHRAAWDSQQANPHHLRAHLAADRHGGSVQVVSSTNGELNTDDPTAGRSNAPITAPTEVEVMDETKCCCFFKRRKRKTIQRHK
Sequence of Non-receptor tyrosine-protein kinase TYK2 (Homo sapiens) (P29597 whole entry): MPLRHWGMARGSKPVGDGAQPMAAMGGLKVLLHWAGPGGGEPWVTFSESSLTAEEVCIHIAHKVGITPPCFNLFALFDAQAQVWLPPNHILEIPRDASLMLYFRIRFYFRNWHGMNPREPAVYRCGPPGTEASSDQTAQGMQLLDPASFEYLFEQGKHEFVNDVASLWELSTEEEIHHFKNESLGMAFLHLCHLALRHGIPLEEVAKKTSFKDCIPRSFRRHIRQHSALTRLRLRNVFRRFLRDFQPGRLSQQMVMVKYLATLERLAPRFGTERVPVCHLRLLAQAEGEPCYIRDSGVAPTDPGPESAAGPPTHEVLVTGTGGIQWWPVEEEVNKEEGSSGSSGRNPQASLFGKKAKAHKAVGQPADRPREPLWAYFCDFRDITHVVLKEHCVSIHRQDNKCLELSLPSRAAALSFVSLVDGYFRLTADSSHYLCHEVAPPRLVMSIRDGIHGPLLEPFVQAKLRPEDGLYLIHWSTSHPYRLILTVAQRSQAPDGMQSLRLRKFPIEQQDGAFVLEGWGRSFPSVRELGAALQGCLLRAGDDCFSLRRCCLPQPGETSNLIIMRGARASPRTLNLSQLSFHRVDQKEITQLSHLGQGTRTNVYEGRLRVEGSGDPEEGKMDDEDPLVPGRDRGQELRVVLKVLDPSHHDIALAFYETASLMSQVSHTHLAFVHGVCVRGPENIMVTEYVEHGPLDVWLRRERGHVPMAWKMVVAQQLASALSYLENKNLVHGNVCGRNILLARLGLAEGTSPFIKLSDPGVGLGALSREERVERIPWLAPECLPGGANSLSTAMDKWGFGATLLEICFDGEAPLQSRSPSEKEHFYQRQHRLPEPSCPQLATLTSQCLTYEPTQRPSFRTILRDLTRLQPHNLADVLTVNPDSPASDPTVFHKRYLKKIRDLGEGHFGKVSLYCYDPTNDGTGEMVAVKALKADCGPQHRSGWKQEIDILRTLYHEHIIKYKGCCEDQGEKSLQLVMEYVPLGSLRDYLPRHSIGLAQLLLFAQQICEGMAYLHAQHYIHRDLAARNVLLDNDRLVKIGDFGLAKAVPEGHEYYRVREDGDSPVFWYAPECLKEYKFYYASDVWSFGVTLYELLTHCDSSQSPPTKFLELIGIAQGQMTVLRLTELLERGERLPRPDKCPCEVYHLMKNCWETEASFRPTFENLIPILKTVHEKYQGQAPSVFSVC
Sequence of Cyclin-dependent kinase-like 3 (Homo sapiens) (Q8IVW4 whole entry, looked up): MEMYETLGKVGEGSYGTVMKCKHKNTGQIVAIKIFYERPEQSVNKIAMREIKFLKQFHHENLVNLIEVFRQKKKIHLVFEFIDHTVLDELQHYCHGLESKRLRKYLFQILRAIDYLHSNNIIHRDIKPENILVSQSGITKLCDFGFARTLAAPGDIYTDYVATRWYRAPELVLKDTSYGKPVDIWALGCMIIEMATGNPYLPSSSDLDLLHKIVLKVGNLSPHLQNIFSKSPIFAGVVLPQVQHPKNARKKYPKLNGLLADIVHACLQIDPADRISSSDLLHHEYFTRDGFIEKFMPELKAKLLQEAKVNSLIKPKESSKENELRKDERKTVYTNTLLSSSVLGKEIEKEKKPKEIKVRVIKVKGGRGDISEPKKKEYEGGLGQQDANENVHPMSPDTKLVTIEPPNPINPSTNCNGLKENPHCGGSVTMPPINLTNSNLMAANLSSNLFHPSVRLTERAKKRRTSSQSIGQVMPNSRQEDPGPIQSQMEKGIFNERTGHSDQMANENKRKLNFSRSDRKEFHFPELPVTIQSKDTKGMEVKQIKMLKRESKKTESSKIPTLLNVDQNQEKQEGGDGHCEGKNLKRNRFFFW

fold change (FC) [1]: 0.26 | inhibition [2]: 3% | fold change (FC) [3]: 1.05 | fold change (FC) [4]: 0.05 | fold change (FC) [5]: 1.05 | inhibition [6]: 6% | inhibition [7]: 0% | fold change (FC) [8]: 0.04 | fold change (FC) [9]: 0.7 | fold change (FC) [10]: 0.03
SMILES: CNC(=O)c1ccccc1Oc1nc(Nc2cc(OC)c(OC)c(OC)c2)ncc1Br

fold change (FC) [11]: 0.03 | fold change (FC) [12]: 0 | inhibition [13]: 0% | inhibition [14]: 1%
SMILES: CC(C)[C@H](NC(=O)c1cc(-c2cnn3cc(-c4ccc(OCCN5CCCCC5)cc4)cnc23)cs1)C(F)(F)F

inhibition [15]: 39% | fold change (FC) [16]: 0
SMILES: O=C(N[C@@H](C1CC1)C(F)(F)F)c1cc(-c2cnn3cc(-c4ccc(F)cc4)cnc23)cs1
